For assay [1], the target named is T1, Adrenergic receptor alpha-2 (Rattus norvegicus, UniProt P22086+P19328+P22909).
T1 sequence (P22086 whole entry): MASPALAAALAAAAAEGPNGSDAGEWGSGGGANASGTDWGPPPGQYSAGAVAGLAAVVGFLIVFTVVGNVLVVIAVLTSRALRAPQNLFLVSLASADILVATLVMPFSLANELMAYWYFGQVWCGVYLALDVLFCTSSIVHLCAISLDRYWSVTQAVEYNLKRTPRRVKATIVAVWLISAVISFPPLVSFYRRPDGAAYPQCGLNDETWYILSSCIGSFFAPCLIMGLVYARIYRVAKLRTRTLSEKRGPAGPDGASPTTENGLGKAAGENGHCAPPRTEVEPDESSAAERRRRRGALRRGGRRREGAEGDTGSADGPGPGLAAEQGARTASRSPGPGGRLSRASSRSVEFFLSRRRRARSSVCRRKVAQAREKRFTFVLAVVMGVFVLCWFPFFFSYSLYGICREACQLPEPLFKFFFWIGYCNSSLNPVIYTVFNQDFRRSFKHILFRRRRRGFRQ
T1 sequence (P19328 whole entry): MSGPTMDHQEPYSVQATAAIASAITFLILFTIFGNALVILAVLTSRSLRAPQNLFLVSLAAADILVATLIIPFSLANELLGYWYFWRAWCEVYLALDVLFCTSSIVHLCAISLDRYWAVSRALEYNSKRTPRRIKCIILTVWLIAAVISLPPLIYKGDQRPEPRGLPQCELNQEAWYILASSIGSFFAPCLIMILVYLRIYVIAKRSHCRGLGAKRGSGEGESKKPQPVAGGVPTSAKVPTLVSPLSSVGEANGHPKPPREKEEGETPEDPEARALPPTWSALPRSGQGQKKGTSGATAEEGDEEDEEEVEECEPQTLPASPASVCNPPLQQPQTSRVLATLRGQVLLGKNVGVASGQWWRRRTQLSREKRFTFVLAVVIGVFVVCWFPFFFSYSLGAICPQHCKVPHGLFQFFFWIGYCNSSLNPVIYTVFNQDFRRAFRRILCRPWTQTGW
T1 sequence (P22909 whole entry): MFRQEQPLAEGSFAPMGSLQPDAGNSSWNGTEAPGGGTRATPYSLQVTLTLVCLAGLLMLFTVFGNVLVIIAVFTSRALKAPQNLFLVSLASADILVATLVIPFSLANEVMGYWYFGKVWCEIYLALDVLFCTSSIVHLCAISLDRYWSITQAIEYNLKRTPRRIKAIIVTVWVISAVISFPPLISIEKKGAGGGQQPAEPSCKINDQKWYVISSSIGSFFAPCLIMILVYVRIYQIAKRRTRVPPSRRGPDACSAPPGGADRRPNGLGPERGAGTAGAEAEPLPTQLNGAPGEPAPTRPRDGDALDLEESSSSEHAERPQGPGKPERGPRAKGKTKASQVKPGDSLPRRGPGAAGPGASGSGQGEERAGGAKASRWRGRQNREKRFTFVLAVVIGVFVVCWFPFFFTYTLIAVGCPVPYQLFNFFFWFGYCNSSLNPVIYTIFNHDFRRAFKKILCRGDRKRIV
Kind of assay: Compound was tested for the inhibition of [3H]clonidine binding Alpha-2 adrenergic receptor of crude rat brain membrane.

The subject of assay [2] is Rattus norvegicus. In words: Delta BP refers to oral hypotensive activity of compound which is evaluated at 4 hr and 24 hr in restrained, normotensive conscious rats at a dose of 15 mg/kg; -20/-18. The class given is functional. A digest of the protocol:
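Female Sprague-Dawley rats, normotensive, restrained in a towel. Blood pressure was read directly via chronic indwelling aortic cannulas exteriorized at the nape, before and 4 and 24 h after an oral dose suspended in carboxymethylcellulose (10 mL/kg). Values from two animals were averaged at each time; a mean change of at least 5 mmHg was taken as significant (p < 0.05).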

Assay [3] concerns Rattus norvegicus. In words: Pressor effects of intravenous norepinephrine (0.1 ug/kg) was measured in anesthetized rats at 60 min. The class given is functional. A digest of the protocol:
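Female Sprague-Dawley rats (200–300 g), anesthetized iv with α-chloralose (40 mg/kg), urethane (40 mg/kg) and pentobarbital (15 mg/kg). Carotid artery catheter for blood pressure and heart rate, jugular vein for drugs. Test agent given at 1.0 mg/kg iv in 0.1 M citric acid (1 mg/mL). Pressor responses to iv norepinephrine 0.1 μg/kg, phenylephrine 2.5 μg/kg and angiotensin I 0.1 μg/kg were taken before and 15, 30, 45 and 60 min after dosing. Mean ± SEM.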

The Ki is the equilibrium dissociation constant of an inhibitor or competing ligand from its target. Lower therefore signals tighter binding.

`COc1cc2c(cc1OC)C(CCN1CCN(c3ccc(F)cc3)CC1)OCC2` (stereo not drawn) registered an inhibition constant (Ki) in assay [1] of 62 nM. In assay [2], this compound had a Delta blood pressure of -20 mmHg. This compound came in with a Pressor response in assay [3] of 7 mmHg.

For the origin of these results see ChEMBL document CHEMBL1122179, “1-(alkylamino)isochromans: hypotensives with peripheral and central activities” (J Med Chem, 1982).
